Reference: ChEMBL document CHEMBL4261600 (Eur J Med Chem, 2018)

Tests used:
[1] = target: Serine/threonine-protein kinase pim-1 (Homo sapiens) (UniProt P11309); experiment: Binding affinity to wild-type human partial length PIM1 (A15 to K313 residues) expressed in bacterial expression system assessed as remaining unbound target protein level at 1000 nM by Kinomescan method relative to control
[2] = target: Activin receptor type-1-like (Homo sapiens) (UniProt P37023); experiment: Binding affinity to wild-type human ACVRL1 (L164 to Q503 residues) expressed in bacterial expression system assessed as remaining unbound target protein level at 1000 nM by Kinomescan method relative to control
Method in brief: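 Single-point competition binding screen across a panel of 468 kinases and mutants, with the inhibitor at 1 μM. Binding is read out as percent of a DMSO control, and targets below 1 percent control were classed as strong binders.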

[3] = target: Serine/threonine-protein kinase SIK3 (Homo sapiens) (UniProt Q9Y2K2); experiment: Binding affinity to wild-type human partial length QSK (A90 to L395 residues) expressed in mammalian expression system assessed as remaining unbound target protein level at 1000 nM by Kinomescan method relative to control
[4] = target: Cyclin-dependent kinase 14/Cyclin-Y (Homo sapiens, UniProt O94921); experiment: Inhibition of recombinant GST-tagged human full length CDK14/cyclin Y (2 to end residues); format: protein-complex assay
[5] = target: Tyrosine-protein kinase ABL2 (Homo sapiens) (UniProt P42684); experiment: Binding affinity to wild-type human ABL2 (A248 to G542 residues) expressed in bacterial expression system assessed as remaining unbound target protein level at 1000 nM by Kinomescan method relative to control
Method in brief: (§1)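 KINOMEscan competitive binding profile at 1 μM inhibitor. Remaining target binding reported as percent of DMSO control.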

[6] = target: Serine/threonine-protein kinase Nek5 (Homo sapiens) (UniProt Q6P3R8); experiment: Binding affinity to wild-type human partial length NEK5 (M1 to M279 residues) expressed in bacterial expression system assessed as remaining unbound target protein level at 1000 nM by Kinomescan method relative to control
[7] = target: RAC-beta serine/threonine-protein kinase (Homo sapiens) (UniProt P31751); experiment: Binding affinity to wild-type human partial length AKT2 expressed in bacterial expression system assessed as remaining unbound target protein level at 1000 nM by Kinomescan method relative to control
Method in brief: (§2)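 Profiled in a KINOMEscan binding panel with the inhibitor at a single concentration of 1 μM. Binding to each kinase was read out as percent of control, relative to a DMSO control. Strong binders were defined as those with a percent control value below 1.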

[8] = target: Serine/threonine-protein kinase 10 (Homo sapiens) (UniProt O94804); experiment: Binding affinity to wild-type human partial length LOK (E16 to V314 residues) expressed in bacterial expression system assessed as remaining unbound target protein level at 1000 nM by Kinomescan method relative to control
[9] = target: Serine/threonine-protein kinase 35 (Homo sapiens) (UniProt Q8TDR2); experiment: Binding affinity to wild-type human partial length STK35 (G182 to A534 residues) expressed in bacterial expression system assessed as remaining unbound target protein level at 1000 nM by Kinomescan method relative to control
[10] = target: Ribosomal protein S6 kinase alpha-1 (Homo sapiens) (UniProt Q15418); experiment: Binding affinity to wild-type human partial length N-terminal RSK1 Kinase domain 1 (M1 to E388 residues) expressed in bacterial expression system assessed as remaining unbound target protein level at 1000 nM by Kinomescan method relative to control
[11] = target: Interleukin-1 receptor-associated kinase 1 (Homo sapiens) (UniProt P51617); experiment: Binding affinity to wild-type human partial length IRAK1 (R194 to S712 residues) expressed in mammalian expression system assessed as remaining unbound target protein level at 1000 nM by Kinomescan method relative to control
Method in brief: (§3)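 KINOMEscan binding panel of 468 kinases/mutants. Inhibitor was tested at a single concentration of 1 μM. Binding is reported as percent of control, defined relative to a DMSO control.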

[12] = target: Ephrin type-A receptor 6 (Homo sapiens) (UniProt Q9UF33); experiment: Binding affinity to wild-type human partial length EPHA6 (Y700 to E1046 residues) expressed in bacterial expression system assessed as remaining unbound target protein level at 1000 nM by Kinomescan method relative to control
[13] = AUC (0 to infinity) in mouse at 10 mg/kg, po by LC-MS/MS analysis; format: ADME, organism-based; parameters: dose 10 mg/kg, route oral, time infinity; details: in vivo
Method in brief: (§4)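 Non-compartmental PK. Male SD rats 190-210 g, mice and beagle dogs acclimatized one week, fasted 12 h with water, split into iv and po groups (mice 48, rats 6, dogs 6). iv 3/3/2 mg/kg (mice/rats/dogs); po 10/20/10 mg/kg; vehicle DMSO in 5% glucose water. Blood at 2 or 5 to 720 min; plasma protein-precipitated with methanol, caffeine internal standard, LC-MS/MS.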

[14] = target: Tyrosine-protein kinase ABL1 (Homo sapiens) (UniProt P00519); experiment: Binding affinity to wild-type human phosphorylated ABL1 (S229 to K512 residues) expressed in mammalian expression system assessed as remaining unbound target protein level at 1000 nM by Kinomescan method relative to control
[15] = AUC (0 to infinity) in Sprague-Dawley rat at 3 mg/kg, iv by LC-MS/MS analysis; format: ADME, organism-based; parameters: dose 3 mg/kg, time infinity, route intravenous; details: in vivo; method in brief: as §4
[16] = target: Interleukin-1 receptor-associated kinase 4 (Homo sapiens) (UniProt Q9NWZ3); experiment: Binding affinity to wild-type human partial length IRAK4 (M1 to S460 residues) expressed in mammalian expression system assessed as remaining unbound target protein level at 1000 nM by Kinomescan method relative to control; method in brief: as §3
[17] = system: ALK tyrosine kinase receptor (Homo sapiens), Q9UM73 [C1156Y]; experiment: Binding affinity to wild-type human partial length ALK C1156Y mutant (I1088 to E1409 residues) expressed in mammalian expression system assessed as remaining unbound target protein level at 1000 nM by Kinomescan method relative to control; method in brief: as §2
[18] = target: Activin receptor type-1 (Homo sapiens) (UniProt Q04771); experiment: Binding affinity to wild-type human ACVR1 (C188 to C509 residues) expressed in bacterial expression system assessed as remaining unbound target protein level at 1000 nM by Kinomescan method relative to control; method in brief: as §1
[19] = target: Serine/threonine-protein kinase 32C (Homo sapiens) (UniProt Q86UX6); experiment: Binding affinity to wild-type human partial length YANK3 (M68 to G486 residues) expressed in bacterial expression system assessed as remaining unbound target protein level at 1000 nM by Kinomescan method relative to control
[20] = target: Macrophage colony-stimulating factor 1 receptor (Homo sapiens) (UniProt P07333); experiment: Binding affinity to wild-type human partial length autoinhibited CSF1R (Y538 to S939 residues) expressed in mammalian expression system assessed as remaining unbound target protein level at 1000 nM by Kinomescan method relative to control
[21] = target: Ribosomal protein S6 kinase alpha-4 (Homo sapiens) (UniProt O75676); experiment: Binding affinity to wild-type human partial length N-terminal RPS6KA4 kinase domain 1 expressed in bacterial expression system assessed as remaining unbound target protein level at 1000 nM by Kinomescan method relative to control
Homo sapiens = organism: Homo sapiens; experiment: Selectivity ratio of IC50 for recombinant full length His-tagged human CDK7/cyclin H/MNAT1 to IC50 for recombinant full length His-tagged human CDK9/CyclinT1

In the case of `COCCN[C@H]1CC[C@H](Nc2cc(-c3csc(NCC4(C#N)CCOCC4)n3)c(Cl)cn2)CC1`, the Activity [1] is reported as 55%, the Activity [2] is reported as 100% and the Activity [3] is reported as 79%. For the same compound, the IC50 [4] was 1.68 µM, the Activity [5] was 77% and the Activity [6] was 90%. It also gave an Activity [7] of 88%, an Activity [8] of 100% and an Activity [9] of 100%. It also gave an Activity [10] of 94%, an Activity [11] of 57% and an Activity [12] of 100%. For the same compound, the AUC(0-inf) [13] was 612 ng·h/mL, the Activity [14] was 91% and the AUC(0-inf) [15] was 662 ng·h/mL. For the same compound, the Activity [16] was 81%, the Activity [17] was 86% and the Activity [18] was 91%. It also gave an Activity [19] of 90%, an Activity [20] of 90% and an Activity [21] of 92%. For the same compound, the Ratio IC50 (Homo sapiens) was > 1000.
